This passage reports APTT, Ki and ID50 results from ChEMBL document CHEMBL1134648 (J Med Chem, 2001).

Molecules are shown by their SMILES.

The species entered for assay [1] is Homo sapiens. Briefly: In vitro human activated partial thromboplastin time of the compound. Format: functional.
The target of assay [2] is Prothrombin (Homo sapiens, UniProt P00734). The assay can be described thus: In vitro activity against human thrombin.
Assay [3] addresses Coagulation factor X (Homo sapiens, UniProt P00742). The assay can be described thus: Binding affinity against human coagulation factor X.
The target of assay [4] is T1, Coagulation factor X (Oryctolagus cuniculus, UniProt O19045).
T1 sequence (O19045 whole entry): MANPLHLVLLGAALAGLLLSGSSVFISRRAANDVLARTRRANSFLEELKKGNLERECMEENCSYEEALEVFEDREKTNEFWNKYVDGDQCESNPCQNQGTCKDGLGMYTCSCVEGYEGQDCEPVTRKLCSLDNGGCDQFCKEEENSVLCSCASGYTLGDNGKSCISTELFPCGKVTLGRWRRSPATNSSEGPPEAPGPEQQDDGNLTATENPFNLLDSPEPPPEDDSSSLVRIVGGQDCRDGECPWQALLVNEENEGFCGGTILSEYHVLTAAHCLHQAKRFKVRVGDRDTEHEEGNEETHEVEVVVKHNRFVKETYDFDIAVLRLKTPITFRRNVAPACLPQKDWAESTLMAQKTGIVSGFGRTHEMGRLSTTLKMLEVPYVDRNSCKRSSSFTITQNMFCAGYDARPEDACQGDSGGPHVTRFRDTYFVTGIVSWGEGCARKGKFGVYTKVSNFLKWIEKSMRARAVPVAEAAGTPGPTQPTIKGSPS
Briefly: In vitro activity against rabbit FXa.

The target in assay [5] is Trypsin (Homo sapiens, UniProt P07477+P07478+P35030). The assay can be described thus: In vitro activity against human trypsin. Format: protein assay.
The species entered for assay [6] is Homo sapiens. Briefly: In vitro Activated partial thromboplastin time of the compound. Format: functional.
Assay [7] is filed under the species Oryctolagus cuniculus. The assay can be described thus: (§1) Antithrombotic efficacy in a rabbit arteriovenous shunt thrombosis model. The assay is classed as functional.
The species named for assay [8] is Oryctolagus cuniculus. The description is as §1. The assay is classed as functional. The method, boiled down: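 Test agents were given to rabbits by intravenous continuous infusion in an arterio-venous shunt thrombosis model.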
This is another data set of the same source.

For assay [9], the target named is Tissue-type plasminogen activator (Homo sapiens, UniProt P00750). Briefly: In vitro activity against human tissue plasminogen activator.
The target of assay [10] is Coagulation factor IX (Homo sapiens, UniProt P00740). Briefly: In vitro activity against human factor IXa.
For assay [11], the target named is Plasminogen (Homo sapiens, UniProt P00747). Briefly: In vitro activity against human plasmin.
For assay [12], the target named is T1, Coagulation factor X. Briefly: In vitro activity against rabbit factor Xa.
Assay [13] addresses Plasma kallikrein (Homo sapiens, UniProt P03952). Briefly: In vitro activity against human Plasma kallikrein. The assay is classed as cell-free.
Assay [14] addresses Urokinase-type plasminogen activator (Homo sapiens, UniProt P00749). Briefly: In vitro activity against human urokinase.
For assay [15], the target named is Vitamin K-dependent protein C (Homo sapiens, UniProt P04070). The assay can be described thus: In vitro activity against human Activated protein C.
Sequence of Vitamin K-dependent protein C (P04070 43-197 limits assumed): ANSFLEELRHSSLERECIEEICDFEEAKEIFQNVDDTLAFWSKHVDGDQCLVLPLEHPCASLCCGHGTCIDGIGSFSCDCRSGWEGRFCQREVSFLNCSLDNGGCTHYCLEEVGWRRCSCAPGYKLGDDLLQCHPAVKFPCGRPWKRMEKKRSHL
Sequence of Vitamin K-dependent protein C (P04070 212-461 limits assumed): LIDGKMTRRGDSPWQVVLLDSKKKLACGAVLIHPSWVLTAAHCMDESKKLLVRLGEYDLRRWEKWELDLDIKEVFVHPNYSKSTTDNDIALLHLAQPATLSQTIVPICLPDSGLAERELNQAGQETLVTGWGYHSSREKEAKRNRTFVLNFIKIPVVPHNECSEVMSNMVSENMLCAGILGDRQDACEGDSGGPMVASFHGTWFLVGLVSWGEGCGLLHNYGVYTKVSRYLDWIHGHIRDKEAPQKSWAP

Sequence of Coagulation factor X (Homo sapiens, UniProt P00742) (P00742 41-179 limits assumed): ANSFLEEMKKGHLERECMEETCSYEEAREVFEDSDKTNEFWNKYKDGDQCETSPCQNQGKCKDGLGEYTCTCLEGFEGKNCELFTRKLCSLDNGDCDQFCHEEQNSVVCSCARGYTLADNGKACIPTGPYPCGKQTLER
Sequence of Coagulation factor X (Homo sapiens, UniProt P00742) (P00742 235-488 limits assumed): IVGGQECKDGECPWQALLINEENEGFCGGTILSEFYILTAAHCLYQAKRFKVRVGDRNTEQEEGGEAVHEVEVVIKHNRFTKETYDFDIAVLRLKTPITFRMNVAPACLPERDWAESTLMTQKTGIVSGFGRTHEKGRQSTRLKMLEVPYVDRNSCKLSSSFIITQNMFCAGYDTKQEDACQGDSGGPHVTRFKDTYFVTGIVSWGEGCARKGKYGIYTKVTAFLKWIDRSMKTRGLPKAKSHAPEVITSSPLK
Sequence of Plasminogen (P00747 97-580 limits assumed): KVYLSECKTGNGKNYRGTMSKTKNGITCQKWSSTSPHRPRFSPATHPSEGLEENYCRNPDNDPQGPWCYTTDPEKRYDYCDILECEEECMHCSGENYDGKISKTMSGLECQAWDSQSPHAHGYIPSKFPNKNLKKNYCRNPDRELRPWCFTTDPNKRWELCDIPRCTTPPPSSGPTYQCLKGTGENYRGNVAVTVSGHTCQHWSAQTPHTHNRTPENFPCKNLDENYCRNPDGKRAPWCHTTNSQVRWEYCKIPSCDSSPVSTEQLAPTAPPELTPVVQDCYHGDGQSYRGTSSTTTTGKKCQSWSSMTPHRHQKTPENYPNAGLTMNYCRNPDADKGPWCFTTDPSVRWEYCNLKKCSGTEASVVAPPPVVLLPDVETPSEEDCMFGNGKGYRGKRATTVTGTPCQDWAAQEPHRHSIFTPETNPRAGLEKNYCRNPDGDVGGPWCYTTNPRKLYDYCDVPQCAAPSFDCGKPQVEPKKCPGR
Sequence of Plasminogen (P00747 581-810 limits assumed): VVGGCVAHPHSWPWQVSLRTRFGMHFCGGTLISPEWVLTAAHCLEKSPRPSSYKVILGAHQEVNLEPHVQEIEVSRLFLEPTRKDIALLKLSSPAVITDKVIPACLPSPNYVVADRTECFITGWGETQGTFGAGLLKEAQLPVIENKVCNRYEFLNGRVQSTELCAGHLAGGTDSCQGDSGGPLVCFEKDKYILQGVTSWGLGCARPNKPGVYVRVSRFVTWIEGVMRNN
Sequence of Plasma kallikrein (P03952 20-390 limits assumed): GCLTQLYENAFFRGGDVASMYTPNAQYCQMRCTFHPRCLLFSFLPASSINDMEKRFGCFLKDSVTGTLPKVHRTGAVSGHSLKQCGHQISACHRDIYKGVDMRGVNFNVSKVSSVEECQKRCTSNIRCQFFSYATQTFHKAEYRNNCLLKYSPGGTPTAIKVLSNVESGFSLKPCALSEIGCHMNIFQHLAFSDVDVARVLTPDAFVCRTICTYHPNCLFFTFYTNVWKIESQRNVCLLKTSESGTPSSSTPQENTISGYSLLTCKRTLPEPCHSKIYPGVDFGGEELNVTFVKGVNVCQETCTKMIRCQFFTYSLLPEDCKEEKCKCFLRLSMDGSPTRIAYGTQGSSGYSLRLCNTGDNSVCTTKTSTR
Sequence of Plasma kallikrein (P03952 391-638 limits assumed): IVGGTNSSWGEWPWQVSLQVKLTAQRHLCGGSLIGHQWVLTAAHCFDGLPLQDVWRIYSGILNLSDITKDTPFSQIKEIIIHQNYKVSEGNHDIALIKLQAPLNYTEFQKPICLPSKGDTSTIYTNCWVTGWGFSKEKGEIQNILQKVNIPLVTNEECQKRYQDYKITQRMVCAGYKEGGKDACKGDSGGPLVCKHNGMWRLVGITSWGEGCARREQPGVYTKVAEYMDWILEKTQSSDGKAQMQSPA
Sequence of Coagulation factor IX (P00740 47-191 limits assumed): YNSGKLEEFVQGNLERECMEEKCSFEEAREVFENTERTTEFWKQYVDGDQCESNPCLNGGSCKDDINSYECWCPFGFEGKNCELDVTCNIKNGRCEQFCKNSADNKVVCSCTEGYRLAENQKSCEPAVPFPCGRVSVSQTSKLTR
Sequence of Coagulation factor IX (P00740 227-461 limits assumed): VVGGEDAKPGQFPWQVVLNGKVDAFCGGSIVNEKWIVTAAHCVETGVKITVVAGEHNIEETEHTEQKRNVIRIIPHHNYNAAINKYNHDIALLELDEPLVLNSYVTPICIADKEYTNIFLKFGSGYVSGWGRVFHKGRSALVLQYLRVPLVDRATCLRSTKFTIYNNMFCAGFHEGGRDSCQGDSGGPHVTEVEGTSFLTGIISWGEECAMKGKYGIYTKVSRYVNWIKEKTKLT
Sequence of Tissue-type plasminogen activator (P00750 whole entry): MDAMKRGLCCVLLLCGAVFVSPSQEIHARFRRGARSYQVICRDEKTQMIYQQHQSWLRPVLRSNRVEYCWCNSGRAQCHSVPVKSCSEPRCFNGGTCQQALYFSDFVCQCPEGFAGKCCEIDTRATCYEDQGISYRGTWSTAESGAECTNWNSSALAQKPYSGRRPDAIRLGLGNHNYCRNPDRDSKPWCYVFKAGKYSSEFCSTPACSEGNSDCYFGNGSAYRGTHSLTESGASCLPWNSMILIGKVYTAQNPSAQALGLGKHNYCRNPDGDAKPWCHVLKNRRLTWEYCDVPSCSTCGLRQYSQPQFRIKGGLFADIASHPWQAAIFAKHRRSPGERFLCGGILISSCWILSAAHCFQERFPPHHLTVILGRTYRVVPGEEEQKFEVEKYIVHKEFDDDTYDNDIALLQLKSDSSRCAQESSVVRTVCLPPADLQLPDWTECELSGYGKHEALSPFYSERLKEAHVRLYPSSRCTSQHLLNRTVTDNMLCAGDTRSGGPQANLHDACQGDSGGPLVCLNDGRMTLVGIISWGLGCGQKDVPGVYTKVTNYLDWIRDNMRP

`Cc1cc(C(=O)Nc2ccc(-c3ccccc3S(N)(=O)=O)cc2)n(-c2cccc(CN)c2)n1` registered an APTT in assay [1] of 2.3 µM. The results for the Ki in assay [2], in [3] and in assay [4] were 21000 nM, 2.7 nM and 4.1 nM, respectively.
With `N=C(N)c1cccc(-n2cccc2C(=O)Nc2ccc(-c3ccccc3S(N)(=O)=O)cc2)c1`, the Ki worked out at 900 nM in [2] and 0.8 nM in assay [3].
On to `Cc1cc(C(=O)Nc2ccc(-c3ccccc3F)cc2)n(-c2cccc(C(=N)N)c2)n1`, for which the values for the Ki in assay [5], in [2] and in assay [3] were 100 nM, 450 nM and 0.46 nM, respectively.
For `N=C(N)c1cccc(-n2nc(C(F)(F)F)cc2C(=O)Nc2ccc(-c3ccccc3S(N)(=O)=O)cc2F)c1` the same measures were 4 nM, 120 nM and less than 0.005 nM.
Regarding `Cc1cc(C(=O)Nc2ccc(-c3ccccc3S(N)(=O)=O)cc2)n(-c2cccc(C(=N)N)c2)n1.O=C(O)C(F)(F)F`, the APTT in assay [6] amounted to 0.44 µM. The compound further showed an ID50 in [7] of 0.02 µM/h/kg. The same compound had a Ki in assay [4] of 0.03 nM.
Consider `Cc1cc(C(=O)Nc2ccc(-c3ccccc3S(N)(=O)=O)cc2Br)n(-c2cccc(C(=N)N)c2)n1`, for which the results for the Ki in [5], in [2] and in assay [3] were 17 nM, 200 nM and 0.01 nM, respectively.
In the case of `N=C(N)c1cccc(-c2nocc2C(=O)Nc2ccc(-c3ccccc3S(N)(=O)=O)cc2)c1`, the Ki in assay [2] was determined as 2800 nM.
As to `CS(=O)(=O)c1ccccc1-c1ccc(NC(=O)c2cc(C(F)(F)F)nn2-c2cccc(CN)c2)cc1`, the APTT in assay [1] is 2.2 µM. In addition, the Ki in [5] was 100 nM; in [2] it was 5800 nM; in [3], 0.38 nM. Further, the ID50 in assay [8] was 2.2 µM/h/kg.
Take `CS(=O)(=O)c1ccccc1-c1ccc(NC(=O)c2cc(C(F)(F)F)nn2-c2cccc(C(=N)N)c2)cc1`: the Ki in [5] worked out at 4.3 nM; in assay [2], 70 nM; in [3] it was 0.008 nM.
Turning to `Cc1cc(C(=O)Nc2ccc(-c3ccccc3S(N)(=O)=O)cn2)n(-c2cccc(C(=N)N)c2)n1`, the values for the Ki in assay [5], in assay [2] and in assay [3] were 59 nM, 1400 nM and 0.007 nM, respectively. The compound also came in with an ID50 in assay [8] of 0.07 µM/h/kg.
For `NCc1cccc(-n2nc(C(F)(F)F)cc2C(=O)Nc2ccc(-c3ccccc3S(N)(=O)=O)cc2)c1`, the APTT in assay [1] was found to be 6.4 µM. For the same compound, the Ki in [5] is 120 nM; in [2] it was 14000 nM; in assay [3], 0.91 nM; in assay [4] it was 2.1 nM. For the same compound, the ID50 in [8] stood at 1 µM/h/kg.
Consider `Cc1cc(C(=O)Nc2ccc(-c3ccccc3C(F)(F)F)cc2)n(-c2cccc(C(=N)N)c2)n1`, for which the Ki in [5] came out at 49 nM; in assay [2], 300 nM; in [3], 0.04 nM. This compound gave an ID50 in assay [8] of 0.24 µM/h/kg.
Turning to `Cc1cc(C(=O)Nc2ccc(-c3ccccc3S(N)(=O)=O)cc2F)n(-c2cccc(CN)c2)n1`, the APTT in assay [1] is 0.92 µM. The Ki in assay [5] worked out at 120 nM; in assay [2], 12000 nM; in assay [3] it was 1.6 nM; in assay [4] it was 2.2 nM.
Take `NCc1cccc(-n2nc(C(F)(F)F)cc2C(=O)Nc2ccc(-c3ccccc3S(N)(=O)=O)cc2F)c1`: the APTT in [1] was 0.91 µM. For the same compound, the inhibitory constant (Ki) in assay [5] was determined as 53 nM; in assay [2], 2000 nM; in [3] it was 0.36 nM; in [4] it was 1 nM. The compound also showed an ID50 in assay [8] of 0.6 µM/h/kg.
Regarding `Cc1cc(C(=O)Nc2ccc(-c3ccccc3S(C)(=O)=O)cc2)n(-c2cccc(CN)c2)n1`, in assay [1], the APTT worked out at 1.3 µM. Besides, the Ki in assay [5] turned out to be 220 nM; in assay [2], 21000 nM; in [3], 0.89 nM.
Consider `N=C(N)c1cccc(-n2nc(C(F)(F)F)cc2C(=O)Nc2ccc(-c3ccccc3S(N)(=O)=O)cn2)c1`, for which the values for the Ki in [5], in assay [2] and in assay [3] were 59 nM, 400 nM and 0.009 nM, respectively.
`N=C(N)c1cccc(-n2nc(C(F)(F)F)cc2C(=O)Nc2ncc(-c3ccccc3S(N)(=O)=O)cn2)c1`: in [5], the Ki amounted to 20 nM.
On to `Cc1cc(C(=O)Nc2ccc(-c3ccccc3S(N)(=O)=O)cc2F)n(-c2cccc(C(=N)N)c2)n1`, for which the figures for the Ki in assay [5], in assay [2] and in assay [3] were 4.6 nM, 210 nM and 0.005 nM, respectively.
For `N=C(N)c1cccc(-n2nc(C(F)(F)F)cc2C(=O)Nc2ccc(-c3ccccc3S(N)(=O)=O)cc2)c1` the same measures were 3.9 nM, 40 nM and 0.015 nM.
As for `CCCCc1cc(C(=O)Nc2ccc(-c3ccccc3S(N)(=O)=O)cc2)n(-c2cccc(C(=N)N)c2)n1.O=C(O)C(F)(F)F`, the Ki in [5] amounted to 11 nM; in assay [2] it was 300 nM; in assay [3] it was 0.06 nM.
Regarding `N=C(N)c1cccc(-n2nccc2C(=O)Nc2ccc(-c3ccccc3S(N)(=O)=O)cc2)c1`, the Ki in [2] came out at 900 nM; in [3], 0.16 nM.
Take `Cc1cc(C(=O)N(C)c2ccc(-c3ccccc3S(N)(=O)=O)cc2)n(-c2cccc(C(=N)N)c2)n1.O=C(O)C(F)(F)F`: the Ki in assay [5] is greater than 1600 nM; in [2], greater than 2000 nM; in [3] it was 11 nM.
On to `CS(=O)(=O)c1ccccc1-c1ccc(NC(=O)c2cc(C(F)(F)F)nn2-c2cccc(C(=N)N)c2)c(F)c1`, for which the Ki in assay [5] was 3.4 nM; in assay [2] it was 50 nM; in [3] it was less than 0.005 nM.
As to `Cc1cc(C(=O)Nc2ccc(-c3ccccc3S(N)(=O)=O)cc2Cl)n(-c2cccc(C(=N)N)c2)n1`, the Ki in assay [5] came out at 15 nM; in assay [2], 300 nM; in assay [3], 0.009 nM.
Take `Cc1cc(C(=O)Nc2ncc(-c3ccccc3S(N)(=O)=O)cn2)n(-c2cccc(C(=N)N)c2)n1`: the Ki in assay [5] stood at 150 nM; in [2], 7400 nM; in assay [3] it was 0.041 nM. Besides, the ID50 in [8] came out at 0.03 µM/h/kg.
The compound `Cc1cc(C(=O)Nc2ccc(-c3ccccc3S(C)(=O)=O)cc2F)n(-c2cccc(CN)c2)n1` came in with an APTT in [1] of 1.1 µM. For the same compound, the Ki was 130 nM in [5], 14000 nM in assay [2], 480 nM in assay [3] and 1.2 nM in [4]. This compound also gave an ID50 in assay [8] of 0.9 µM/h/kg.
For the compound `Cc1cc(C(=O)Nc2ccc(-c3ccccc3S(C)(=O)=O)cc2F)n(-c2cccc(C(=N)N)c2)n1`, the figures for the Ki in assay [2] and in [3] were 230 nM and 0.02 nM, respectively.
With `Cc1cc(C(=O)Nc2ccc(-c3ccccc3S(C)(=O)=O)cc2)n(-c2cccc(C(=N)N)c2)n1`, the Ki in assay [5] is 13 nM; in [2] it was 180 nM; in assay [3], 0.008 nM.
As to `Cc1cc(C(=O)Nc2ccc(-c3ccccc3)cc2)n(-c2cccc(C(=N)N)c2)n1`, the Ki was found to be 87 nM in assay [5], 600 nM in assay [2] and 1.3 nM in assay [3].
Turning to `CS(=O)(=O)c1ccccc1-c1ccc(NC(=O)c2cc(C(F)(F)F)nn2-c2cccc(CN)c2)c(F)c1.Cl`, the Ki was greater than 45000 nM in assay [9]; 2200 nM in assay [10]; greater than 35000 nM in assay [11]; 0.3 nM in assay [12]; 61 nM in assay [13]; greater than 19000 nM in [14]. Moreover, the affinity in [15] corresponds to a Ki of 1800 nM. In assay [8], this compound yielded an ID50 of 1.1 µM/h/kg.
